# CXCR6 inh – inhibitors of human CXCR6 receptor; CHO-K1 PathHunter CXCR6 beta-arrestin, luminescence; inhibition, % at 20 µM; 0.36% of 360,000 active; AID 602244; in the data active = inhibition above about 34%, passing the limit was not always enough;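 also: antagonist mode with CXCL16 agonist at 10 nM final; 0% = 10 nM CXCL16 with DMSO and 100% = unstimulated wells without agonist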
# APJ ag – APJ receptor agonism; CHO-K1 APJ PathHunter beta-arrestin, luminescence; 0% DMSO wells, 100% apelin; 0.11% of 330,000 active; AID 2520; activation, % at 20 µM;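 active = activation more than six SD over the plate average, tested at 20 µM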;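 also: 0% = DMSO alone and 100% = apelin-13 at 10 nM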
#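 Test system: CHO-K1 APJ beta-arrestin complementation cell line. Amount: cell density 1000 per well. Controls: DMSO negative, 10 nM Apelin-13 positive. Signal: luminescent beta-gal fragment complementation, chemiluminescent substrate. Read-out basis: agonist-driven arrestin binding to APJ. Timing: compound stimulation 90 min at 25 °C, detection 60 min.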
# EBI2 antag – antagonists of human EBI2 receptor; inhibition, % at 5 µM; P32249; EBI2 beta-arrestin recruitment, luminescence, 7a,25-OHC stimulated; 0.81% of 360,000 active; in the data active = inhibition above about 38%;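 also: enzyme fragment complementation signal reports receptor beta-arrestin coupling in cells; 0% = agonist plus DMSO wells and 100% = wells without agonist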
# CCR6 antag – CCR6 (human) receptor antagonism | P51684 | CHO-K1 CCR6 PathHunter beta-arrestin, luminescence, CCL20-stimulated | inhibition, % at 20 µM | 0.49% of 340,000 active;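 active = compounds whose inhibition of the agonist-driven luminescence signal at 20 µM reaches about 50%, limit read from the data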;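 also: cells stimulated with CCL20 at 14 nM final; plate controls were DMSO with CCL20 for no effect and DMSO without agonist for full effect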
# Target sequence (P51684 whole entry, looked up): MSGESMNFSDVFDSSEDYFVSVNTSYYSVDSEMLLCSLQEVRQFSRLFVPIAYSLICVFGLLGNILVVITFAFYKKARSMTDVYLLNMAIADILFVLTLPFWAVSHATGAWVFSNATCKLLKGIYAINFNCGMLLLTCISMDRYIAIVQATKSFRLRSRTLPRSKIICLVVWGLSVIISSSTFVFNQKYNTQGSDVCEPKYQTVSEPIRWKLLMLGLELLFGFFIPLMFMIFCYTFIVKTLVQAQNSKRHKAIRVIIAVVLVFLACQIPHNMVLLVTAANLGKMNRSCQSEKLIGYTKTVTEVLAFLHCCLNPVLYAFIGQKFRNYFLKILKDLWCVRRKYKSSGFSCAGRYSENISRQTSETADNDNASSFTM
# APJ antag – antagonists of human APJ apelin receptor; P35414; CHO-K1 APJ beta-arrestin complementation, luminescence; inhibition, % at 20 µM; 0.32% of 330,000 active;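 active = inhibition above about 40% at 20 µM, limit read from the data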;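 also: cells challenged with 10 nM apelin-13 agonist together with compound; plate controls were apelin-13 plus DMSO wells for no effect and DMSO wells lacking apelin-13 for full effect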
# An asterisk follows results filed as active; / = no result shown. Rows were chosen to be rich in hits. Some 1.5% of all compounds tested hit in one or more screens of this group.
SMILES,CXCR6 inh,APJ ag,EBI2 antag,CCR6 antag,APJ antag
N#CC(C#N)=C(N)/C(C#N)=C/c1cc(O)c(O)c(O)c1,55*,-7,8,70*,57*
CN(Cc1cccs1)C(=O)COc1cccc2c1OC(C)(C)C2,-1,-6,-4,14,13
Cn1cnc([N+](=O)[O-])c1S(=O)(=O)Oc1cccc2ccccc12,49*,/,20,74*,/
COc1ccc(S(=O)(=O)Nc2cccc3c2O[C@H](CN(C)C(=O)NC2CCCCC2)[C@@H](C)CN([C@H](C)CO)C3=O)cc1,5,-3,-8,-5,5
CN(C)CC(CCC(CN(C)C)C(=O)c1ccccc1)C(=O)c1ccccc1 (stereo unspecified),76*,/,47*,98*,/
N#Cc1ccc(NCC(=O)N2CCN(S(=O)(=O)c3ccccc3)CC2)cc1,-2,-2,35,3,-1
CCS(=O)(=O)c1ncc(Cl)c(C(=O)Nc2ccc(C)cc2)n1,12,-5,53*,36,38
CN(C)CCCN(C(=O)CCOc1ccccc1)c1nc2c(F)cccc2s1,13,/,48*,20,/
CC(C)(C)n1nc2c(c1NC(=O)c1cc(Cl)ccc1[N+](=O)[O-])CS(=O)(=O)C2,-3,2,5,11,10
O=C(NCc1ccc(Cl)cc1)N1CCN(C(=O)c2ccccc2)CC1,4,/,25,/,/
O=[N+]([O-])c1ccc(N2CCOCC2)cc1O,4,-3,4,14,-6
COCCCn1c(SCc2cccc(C(F)(F)F)c2)nc2cc(OC)c(OC)cc2c1=N,2,-1,57*,17,13
Cc1ccc(C2C3CSCC=C3C(C#N)=C(N)C2(C#N)C#N)cc1 (stereo unspecified),11,-6,3,52*,2
COc1cccc(/C=N/Nc2nc(Nc3ccc([N+](=O)[O-])cc3)nc(N3CCCC3)n2)c1O,45*,0,13,69*,-9
S=C(NNc1ccnc2cc(Cl)ccc12)Nc1ccc(Cl)cc1Cl,18,5,6,54*,8
CCOc1ccc(NC(=O)CN(C)C(=O)c2cccnc2Sc2ccc(C)c(C)c2)cc1OCC,-2,-4,1,14,5
O=C(c1ccc(-c2ccccc2Cl)o1)N1CCN(S(=O)(=O)c2cccs2)CC1,-13,-6,12,13,3
Cc1ccc(C)c(S(=O)(=O)N2CCN(C(=O)c3cnccn3)CC2)c1,4,-2,4,-3,13
Cc1c2n(c3ccccc13)CCN(C)C2,-1,0,4,5,5
COc1cc2ccccc2cc1C(=O)Nc1ccc(Br)cn1,-17,2,47*,2,7
CC(C)CC1NC(=O)c2cccnc2-n2c1nc1ccccc1c2=O (stereo unspecified),-11,/,-7,/,/
O=C(CCC(=O)Nc1ccc(F)cc1)N/N=C/c1cc([N+](=O)[O-])ccc1O,11,-9,-4,62*,21
NS(=O)(=O)c1ccc(NC2=CC(c3ccc([N+](=O)[O-])cc3)N(c3ccc(S(N)(=O)=O)cc3)C2=O)cc1 (stereo unspecified),60*,-1,-8,50*,32
O=[N+]([O-])c1ccc2[nH]c(O)c(N=NC(=S)Nc3cccnc3)c2c1,42*,-4,30,70*,34
O=C(Nc1ccc(N2CCN(C(=O)c3cccs3)CC2)cc1)c1ccco1,-6,1,10,7,15
SMILES,CXCR6 inh,APJ ag,EBI2 antag,CCR6 antag,APJ antag
CC1=NN(c2ccccc2)C(=O)/C1=C\C=C\c1ccccc1,12,-3,7,19,3
O=C1/C(=C/c2ccc(O)c(O)c2)SC(=S)N1Nc1ccccc1,51*,/,6,61*,/
CN(C)S(=O)(=O)N1CCC(Oc2cccc(C(=O)N3CCCCCCC3)c2)CC1,2,-6,-1,19,-4
COc1ccc(OC)c(NC(=O)Cn2c(=O)n(CC3CCCO3)c(=O)c3cc(OC)c(OC)cc32)c1 (stereo unspecified),5,-4,-9,7,-12
O=C(/C=C/c1ccc(Br)cc1)c1ccc(NC2=NCCCS2)cc1,5,-6,78*,21,8
CCOc1ccc(NC(=O)c2ccc(OC)cc2)cc1,1,-3,13,-3,9
CC(C(=O)NCc1ccccc1)n1cc([N+](=O)[O-])cn1 (stereo unspecified),2,-2,7,4,8
Clc1ccc(N=c2ssnc2Cl)nc1,-2,0,85*,17,12
CCS(=O)(=O)N1CCN(C(=O)COc2ccc(-c3ccccc3)cc2)CC1,-4,-4,20,-6,-4
O=C(NCc1cccnc1)/C(=C\c1ccc(-c2ccc(Cl)c(Cl)c2)o1)S(=O)(=O)c1ccccc1,24,/,64*,45,/
O=c1oc2ccccc2c(Cl)c1CN1CCCCC1,96*,-8,-2,92*,87*
Cc1ccc(N2CCN(S(=O)(=O)c3ccc4c(c3)NC(=O)C(C)C(=O)N4)CC2C)cc1 (stereo unspecified),-2,-1,-1,-13,1
Cc1ccc(CNC(=O)C2CCC(=O)N(CCc3ccc(Cl)cc3)C2)cc1 (stereo unspecified),3,-5,49*,8,5
O=Cc1ccc(O)c2ncccc12,47*,0,3,45,-3
O=C(O)c1cc(N=Nc2c(O)ccc3ccccc23)cc(C(=O)O)c1,28,/,15,57*,/
CC(=O)n1cc(C(C[N+](=O)[O-])SCCN)c2ccccc21 (stereo unspecified),3,-2,-52,60*,1
CC(=NNC(=S)Nc1ccccc1)c1ccccn1,-10,/,-4,/,/
CCOC(=O)C1=C(C)NC(C)=C(C(=O)OCC)C1C(=O)OCC(=O)Nc1ccc(NC(C)=O)cc1,-4,/,-8,/,/
CCOC(=O)CNC(=O)CSc1cc(C)nc2ccc(OC)cc12,-4,-2,-14,-3,-4
O=C(/C=C/c1ccccc1)NNc1ccc(Cl)cc1,7,-8,4,12,62*
O=C(CN1C(=O)NC2(CCCCCC2)C1=O)NCc1ccc(Cl)cc1,-1,-4,6,4,-9
O=C(COc1ccccc1F)NCC(c1ccc(F)cc1)N1CCOCC1 (stereo unspecified),1,-6,7,14,-24
C=C(CN(C)C)C(=O)c1ccc2c(c1)OCO2,91*,/,34,109*,/
C=C1CC(Cn2cc(Br)c(=O)[nH]c2=O)(c2ccc(-c3ccccc3)cc2)OC1=O (stereo unspecified),43*,/,84*,/,/
C=CCc1cccc(CNn2cnnc2)c1O,62*,-4,-5,20,16
CCCOc1cccc(-c2cc(C(=O)N/N=C/c3cccnc3)c3ccccc3n2)c1,10,2,1,-6,-46
CCN(CC)c1ccc(/C=C2\C(=O)N(c3nnc(C)c(=O)[nH]3)N=C2C)cc1,28,-2,63*,48,16

# Screening results: PubChem BioAssay, Sanford-Burnham Center for Chemical Genomics
